Measurements gathered from unrelated publications.
Observed: cell growth or viability

Compound	cell line	method	tested at	time	endpoint	result
Cc1cccc2cc(CNCC3(N4CCCC4)COC3)cnc12	GBM6		30 µM	48 h	viability	104%
Cn1cc(-c2cc(N3CCCCS3(=O)=O)ccc2Oc2ccc(F)cc2F)c2c(F)c[nH]c2c1=O	Rec1	CCK-8		72 h	GI50	0.015 µM
COc1ccc(-c2ccc(-c3ccc(C(=N)N)nc3)s2)cc1Cl	SF-539	SRB			GI50	1.74 µM
Cc1[nH]c(C)c(-c2ccc(OCc3cccc(C(F)(F)F)c3)nc2)c(=O)c1Br	HEK293				IC50	> 10 µM
CC#CC(=O)N1CC[C@@H](n2cc(-c3ccc(Oc4c(F)cccc4F)cc3)c3c(N)n[nH]c(=O)c32)C1	KARPAS-422	ATP luminescence		72 h	GI50	12.1 µM
CCCc1n(Cc2ccc3ccccc3n2)cc[n+]1Cc1ccc2ccccc2n1	NCI-H322M	SRB			TGI	41.9 µM
COc1cc(-c2ccc(-c3ccc(C(=N)N)nc3)s2)cc(OC)c1OC	SF-539	SRB			GI50	1.61 µM
CCCCc1n(Cc2ccc3ccccc3n2)cc[n+]1Cc1ccc2ccccc2n1	NCI-H322M	SRB			TGI	16.3 µM
Fc1ccc2[nH]cc(CNCC3(N4CCC(F)C4)COC3)c2c1 (stereo not shown)	GBM6		30 µM	48 h	viability	77.6%
Cc1[nH]c(C)c(-c2ccc(CCc3ccc(C(F)(F)F)cc3)nc2)c(=O)c1Cl	HEK293				IC50	> 10 µM
c1cc2cc(CNCC3(N4CCCC4)COC3)ccc2[nH]1	GBM6		30 µM	48 h	viability	101%
COc1cccc(Oc2ccccc2NC(=O)CNC(=O)c2cccc3ccccc23)c1	SF-539	SRB		48 h	GI50	0.224 µM
CN1CCCC(CN2CCN(Cc3ccc(-c4cccc(-c5nc6ccccc6[nH]5)c4)cc3)CC2)C1 (stereo not shown)	HEK293				IC50	> 10 µM
Cc1cc(C)c(CNC(=O)c2cc(Cl)c3c(c2C)O[C@@](C)([C@H]2CC[C@H](N(C)C)CC2)O3)c(=O)[nH]1	KARPAS-422			8 days	GI50	0.013 µM
CCOC(=O)c1cn(CC)c2cc(N3CCCCCC3)c(F)cc2c1=O	HEK293				IC50	> 10 µM
Cc1n(Cc2ccc3ccccc3n2)cc[n+]1Cc1ccc2ccccc2c1	NCI-H322M	SRB			TGI	14.7 µM
FC1CCN(C2(CNCc3ccc(-c4ccccc4)o3)COC2)C1 (stereo not shown)	T98G		30 µM	48 h	viability	96.4%
Cc1[nH]cc(Br)c(=O)c1-c1ccc(Oc2ccccc2)cc1	HEK293				IC50	> 10 µM
c1ccc(-c2ccc(CNCC3(N4CCCC4)COC3)s2)cc1	T98G		30 µM	48 h	viability	69%
CC(=O)c1c(C)c2cnc(Nc3ccc(N4CCNCC4)cn3)nc2n(C2CCCC2)c1=O	HCC1428	resazurin			GI50	0.6 µM
Cc1cc(=O)c(-c2ccc(Oc3ccc(C(F)(F)F)cc3)cc2)c(C)n1O	HEK293				IC50	> 10 µM
c1ccc(-c2ccc(CNCC3(N4CCCC4)COC3)o2)cc1	GBM6		30 µM	48 h	viability	80.5%
COc1c(OCCCN2CCOCC2)ccc2c1N=C(NC(=O)c1cnc(N)nc1)N1CCN=C21	KPL4				EC50	0.0037 µM
Cc1[nH]c(C)c(-c2ccc(OCc3ccc(OC(F)(F)F)cc3)nc2)c(=O)c1Cl	HEK293				IC50	> 10 µM
Fc1ccc2c(CNCC3(N4CCC(F)C4)COC3)c[nH]c2c1 (stereo not shown)	GBM6		30 µM	48 h	viability	85.6%
COc1ccc(-c2ccc(-c3ccc(C(=N)N)nc3)s2)cc1	SF-539	SRB			GI50	1.73 µM
Cc1[nH]c(C)c(C(F)(F)F)c(=O)c1-c1ccc(Oc2ccc(OC(F)(F)F)cc2)cc1	HEK293				IC50	> 10 µM
c1cc2c(cc1CNCC1(N3CCCC3)COC1)OCCO2	GBM6		30 µM	48 h	viability	101%
